“And” between values parts separate entries of the source, which are not always exact repeats. Identical values can stand only once.
Key:
Rattus norvegicus [1] = experiment: Effective dose of compound that reduce edema by at least 25% in 50% of animals; type: functional
Procedure, shortened: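 Rats, fasted 2 h, water ad libitum; compound given orally in 0.25% methylcellulose, controls vehicle only, at several doses below the 200 mg/kg screen. Carrageenan (1% sterile, 0.05 cm³) injected into left hind foot pad 1 h later. Paw volume measured at 3 h.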

Mus musculus = species: Mus musculus; experiment: (§1) Lethal dose of compound was determined in mice by standard multidimensional observational assay; type: toxicity, organism-based; conditions: in vivo
Procedure, shortened: (§2)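 Approximate LD50 in mice, estimated from a standard multidimensional observational assay and calculated by the Litchfield–Wilcoxon method.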

[2] = as §1; type: toxicity, organism-based; conditions: mouse, in vivo; procedure, shortened: as §2
Rattus norvegicus [3] = experiment: Effective dose of compound that reduce edema in adrenolectomized rats by at least 25% in 50% of animals; type: functional
Procedure, shortened: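 Rats adrenalectomized several days before assay; otherwise as the intact-rat test: fasted 2 h, oral dosing in 0.25% methylcellulose at several doses, carrageenan (1%, 0.05 cm³) into left hind foot pad 1 h later, paw volume at 3 h.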

Rattus norvegicus [4] = experiment: Percent reduction of edema was measured after oral administration at 200 mg/kg using carrageenan-induced pedal edema assay; type: functional
Procedure, shortened: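 Rats fasted 2 h; single oral 200 mg/kg in 0.25% methylcellulose, vehicle controls. Carrageenan (1% sterile, 0.05 cm³) injected into left hind foot pad 1 h after dosing. Paw volume measured at peak swelling, 3 h, by displacement apparatus; edema from differential paw volume, expressed as % reduction vs control.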

[5] = Rattus norvegicus, read-out: ED50

Question: With `COc1ccccc1NC(=O)c1c(C)n(-c2ccccc2OC)c(C)cc1=O` as the compound, how does the ED50 (Rattus norvegicus [1]; [5]) read?
Answer: Its ED50 is 28 mg/kg.

Question: What about the LD50 (Mus musculus) of the same compound?
Answer: Its LD50 is 300 mg/kg.

Question: What about the LD50 [2] of the same compound?
Answer: The LD50 was 562 mg/kg.

Question: And the ED50 (Rattus norvegicus [3])?
Answer: The ED50 was 200 mg/kg.

Question: Which ED50 (Rattus norvegicus [1]) does the source give for `Cc1cc(=O)c(C(=O)Nc2ccccc2)c(C)n1-c1ccccc1` here?
Answer: The ED50 was over 200 mg/kg.

Question: And the ED50 (Rattus norvegicus [1]; [5])?
Answer: Its ED50 is 200 mg/kg.

Question: What about the Reduction (Rattus norvegicus [4]; 200 mg/kg) of the same compound?
Answer: The Reduction was 25% and 33%.

Question: What about the LD50 (Mus musculus) of the same compound?
Answer: The LD50 was 562 mg/kg.

Question: What about the LD50 [2] of the same compound?
Answer: The LD50 was 562 mg/kg.

Question: With `COc1ccc(OC)c(NC(=O)c2c(C)n(-c3cc(OC)ccc3OC)c(C)cc2=O)c1` as the compound, how does the Reduction (Rattus norvegicus [4]) read?
Answer: The Reduction was 0%.

Question: What about the LD50 [2] of the same compound?
Answer: The LD50 was 562 mg/kg.

Question: For `Cc1c(Br)c(=O)c(C(=O)Nc2ccccc2)c(C)n1-c1ccccc1`, which Reduction (Rattus norvegicus [4]) is on record?
Answer: Its Reduction is 23%.

Question: What about the LD50 [2] of the same compound?
Answer: Its LD50 is 562 mg/kg.

Question: What does the source list for `O=C(Nc1ccccc1)c1c(-c2ccccc2)n(-c2ccccc2)c(-c2ccccc2)cc1=O`?
Answer: Reduction (Rattus norvegicus [4]): 0%; LD50 [2]: 562 mg/kg

Question: Which Reduction (Rattus norvegicus [4]; 200 mg/kg) does the source give for `Cc1cccc(C)c1NC(=O)c1c(C)n(-c2c(C)cccc2C)c(C)cc1=O` here?
Answer: The Reduction was 31% and 26%.

Question: For `Cc1cc(=O)c(C(=O)Nc2ccccc2Cl)c(C)n1-c1ccccc1Cl`, which Reduction (Rattus norvegicus [4]; 200 mg/kg) is on record?
Answer: Its Reduction is 2% and 8%.

Question: What about the LD50 (Mus musculus) of the same compound?
Answer: The LD50 was 562 mg/kg.

Question: What about the LD50 [2] of the same compound?
Answer: The LD50 was 562 mg/kg.

Question: Which Reduction (Rattus norvegicus [4]; 200 mg/kg) does the source give for `Cc1cc(=O)c(C(=O)Nc2ccc(Cl)cc2)c(C)n1-c1ccc(Cl)cc1` here?
Answer: The Reduction was 58% and 62%.

Question: With `Cc1ccccc1NC(=O)c1c(C)n(-c2ccccc2C)c(C)cc1=O` as the compound, how does the ED50 (Rattus norvegicus [1]; [5]) read?
Answer: The ED50 was 80 mg/kg.

Question: What about the Reduction (Rattus norvegicus [4]; 200 mg/kg) of the same compound?
Answer: The Reduction was 17% and 49%.

Question: And the LD50 [2]?
Answer: The LD50 was 562 mg/kg.

Question: What about the ED50 (Rattus norvegicus [3]) of the same compound?
Answer: The ED50 was 84.8 mg/kg.

Question: For `Cc1cc(C)c(NC(=O)c2c(C)n(-c3c(C)cc(C)cc3C)c(C)cc2=O)c(C)c1`, which Reduction (Rattus norvegicus [4]) is on record?
Answer: The Reduction was 53%.

Question: For `Cc1cccc(NC(=O)c2c(C)n(-c3cccc(C)c3C)c(C)cc2=O)c1C`, which Reduction (Rattus norvegicus [4]) is on record?
Answer: The Reduction was 0%.

Question: What about the LD50 [2] of the same compound?
Answer: The LD50 was 562 mg/kg.

Reference: ChEMBL document CHEMBL1122003, “Preparation and antiinflammatory activity of 2- and 4-pyridones” (J Med Chem, 1982)
